Screens as filed in PubChem BioAssay.
Not all results are given here.
Apaf-1 act = human Apaf-1 activation; 330,000 compounds, 0.31% hits; activity change, negative = activation, % at 20 µM; Apaf-1 apoptosome caspase-3 activation, DEVD-Rh110 fluorescence; active compounds read low; O14727;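 active means activity change at or below -40% at 20 µM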
Target sequence (O14727 whole entry, looked up): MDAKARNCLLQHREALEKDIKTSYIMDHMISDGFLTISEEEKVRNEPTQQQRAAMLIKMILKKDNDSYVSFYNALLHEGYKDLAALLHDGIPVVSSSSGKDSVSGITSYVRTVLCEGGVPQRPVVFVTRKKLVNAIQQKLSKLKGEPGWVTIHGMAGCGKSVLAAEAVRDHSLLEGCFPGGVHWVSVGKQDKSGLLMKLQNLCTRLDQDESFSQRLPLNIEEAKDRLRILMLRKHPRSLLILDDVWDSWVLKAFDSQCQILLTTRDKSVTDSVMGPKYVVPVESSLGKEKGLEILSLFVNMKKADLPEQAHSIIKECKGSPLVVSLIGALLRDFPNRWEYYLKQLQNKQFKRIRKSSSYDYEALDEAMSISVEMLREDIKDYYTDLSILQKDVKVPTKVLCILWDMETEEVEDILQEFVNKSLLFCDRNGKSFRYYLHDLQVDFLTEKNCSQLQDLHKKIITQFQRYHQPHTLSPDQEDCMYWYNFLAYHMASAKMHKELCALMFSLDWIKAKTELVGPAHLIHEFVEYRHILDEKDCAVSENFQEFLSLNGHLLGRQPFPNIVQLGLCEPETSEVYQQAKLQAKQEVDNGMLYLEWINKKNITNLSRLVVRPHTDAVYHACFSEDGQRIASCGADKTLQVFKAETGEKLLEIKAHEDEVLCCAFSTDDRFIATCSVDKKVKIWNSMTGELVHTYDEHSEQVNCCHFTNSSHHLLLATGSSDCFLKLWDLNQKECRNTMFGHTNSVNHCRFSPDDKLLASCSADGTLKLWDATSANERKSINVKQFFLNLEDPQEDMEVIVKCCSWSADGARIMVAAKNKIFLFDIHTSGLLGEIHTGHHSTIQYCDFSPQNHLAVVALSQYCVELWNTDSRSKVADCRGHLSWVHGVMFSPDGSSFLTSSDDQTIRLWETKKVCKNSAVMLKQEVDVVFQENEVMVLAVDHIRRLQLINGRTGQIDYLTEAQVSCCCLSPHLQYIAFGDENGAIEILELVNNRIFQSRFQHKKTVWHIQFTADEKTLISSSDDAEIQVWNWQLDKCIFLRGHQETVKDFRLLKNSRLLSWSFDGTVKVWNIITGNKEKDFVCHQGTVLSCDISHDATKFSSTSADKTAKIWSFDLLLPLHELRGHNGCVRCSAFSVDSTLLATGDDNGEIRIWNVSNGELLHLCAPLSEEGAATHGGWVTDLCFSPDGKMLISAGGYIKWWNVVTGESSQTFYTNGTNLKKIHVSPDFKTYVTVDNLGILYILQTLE
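system = biochemical Apaf-1 apoptosome reconstitution | buffer or medium = 20 mM HEPES pH 7.5 with CHAPS, BSA | also added = dATP and cytochrome c as apoptosome triggers, (Z-DEVD)2-Rh110 substrate | incubation = 30 min compound preincubation and 50 min reaction, both room temperature | measured by = fluorescence, 540 nm emission, 480 nm excitation | read-out basis = Caspase-3 cleavage activity downstream of Apaf-1 activation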
Rh110 act interf = counter-screen for Apaf-1 activators: fluorescence interference; shares compounds with Apaf-1 act; Rh110 fluorescence interference, quenched caspase reaction, Ex480/Em540; fluorescence interference (activity change), % at 20 µM, hits read low; 980 tested, under 10 active; AID 504616;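 active means mean activity change at or below -40% when tested at 20 µM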
Apaf-1 act conf = confirmation of human Apaf-1 activators; reconstituted apoptosome caspase-3 activity, DEVD-Rh110 fluorescence; active compounds read low; activity change, negative = activation, % at 20 µM; shares compounds with Apaf-1 act; AID 504617; 980 compounds, 5% hits;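 active means mean activity change at or below -40%, meaning activation of 40% or more, at 20 µM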
Active calls of the source: *; nt = no result shown.

SMILES	Apaf-1 act	Rh110 act interf	Apaf-1 act conf
C#CCOCCOCCOCCNc1nc(N2CCN(C(=O)CCCCCCCCCCNC(=O)Cn3cc(CCCCCN)nn3)CC2)nc(N2CCN(C(=O)CCCCCCCCCCNC(=O)[C@@H](CCSC)n3cc(CCO)nn3)CC2)n1	72	nt	nt
CCc1nnc(NC(=O)c2ccc(S(=O)(=O)N3CCCCC3)cc2)s1	55	nt	nt
COc1cc(CNc2ccc(N3CCOCC3)cc2)cc(Br)c1OC	-85*	3	2
CN(CC(=O)Nc1cccc(F)c1)C(=O)c1sc2ccccc2c1Cl	57	nt	nt
O=C(NCCCN1CCc2ccccc2C1)C1CCN(c2nnc(-n3cccc3)s2)CC1	51	nt	nt
CC(C)(C)CC(C)(C)c1ccc(OCCOCC[N+](C)(C)Cc2ccccc2)cc1	82	nt	nt
CC(C)(C)c1ccc(/C=C(\C#N)C(=O)Nc2ccccn2)cc1	-186*	2	21
Cc1c(Cl)cccc1N=C1SCCN1C(=O)CN1C(=O)NC2(CCCC2)C1=O	40	nt	nt
CC1CC(C)(C)CC2(C1)NC(=O)N(CC(=O)Nc1ccc3[nH]c(=O)[nH]c3c1)C2=O (configuration not stated)	44	nt	nt
COc1ccc(NS(=O)(=O)c2cccc(C(=O)N3CCCCCCC3)c2)cc1	45	nt	nt
N#Cc1nc(-c2ccco2)oc1N1CCc2ccccc2C1	52	nt	nt
CC(=O)CCc1ccc(OCC(O)CNC2CCCc3ccccc32)cc1 (configuration not stated)	65	nt	nt
O=C(Nc1ccccc1)c1ccc2nc(-c3ccco3)c(-c3ccco3)nc2c1	60	nt	nt
CCc1nc(N2CCN(C(C)=O)CC2)c2c3c(sc2n1)CC(C(C)(C)C)CC3 (configuration not stated)	42	nt	nt
COc1ccc(CC2=CC(=O)c3ccccc3C2=O)cc1	50	nt	nt
CCOC(=O)N1CCN(C2=C(NS(=O)(=O)c3ccc(C)cc3)C(=O)c3ccccc3C2=O)CC1	86	nt	nt
CC1=NN(c2cccc(Cl)c2)C(=O)C1	75	nt	nt
CCn1cc(C(=O)Nc2ccc(NC(=O)c3ccco3)cc2)c(=O)c2ccc(C)nc21	-59*	-8	-4
COc1ccccc1CNC(=O)CN1C(=O)NC(c2ccccc2)(c2ccc(C)c(C)c2)C1=O (configuration not stated)	66	nt	nt
N#CCCS(=O)(=O)c1ccc(N)cc1	-61*	0	5
CC(=O)Nc1ccc(NC2=C/C(=N/S(=O)(=O)c3cccs3)c3ccccc3C2=O)cc1	90	nt	nt
C=CC(=O)Nc1ccc(Nc2nc(NC3CCC(N(C)C)CC3)nc3c2ncn3C(C)C)cc1 (configuration not stated)	46	nt	nt
O=[N+]([O-])c1cccnc1SCc1ccccc1	-514*	10	9
Cc1cccc(-c2nnc3sc(-c4ccccc4C)nn23)c1	-49*	6	26
COc1ccc(C(=O)Nc2ccccc2C(=O)N(Cc2ccco2)C(C(N)=O)C(C)C)cc1 (configuration not stated)	-351*	4	15
SMILES	Apaf-1 act	Rh110 act interf	Apaf-1 act conf
CC(C)C[C@@H](C(=O)NC1CCN(Cc2ccccc2)CC1)N1C(=O)N2CCc3c([nH]c4ccccc34)[C@@]2(C)C1=O	45	nt	nt
O=C1c2ccccc2C(=O)c2[nH]c(=O)[nH]c21	80	nt	nt
CCN(CC)CCn1c2c(c(SCC(=O)Nc3nccs3)nc1=O)CCCC2	-50*	-4	10
Cc1[nH]n(-c2ccccc2)c(=O)c1/C=N/NC(=O)c1ccc(O)cc1O	73	nt	nt
O=C(/C=C/c1ccco1)c1ccc(NC(=O)C23CC4CC(CC(C4)C2)C3)cc1	45	nt	nt
C#CCOCCOCCOCCNc1nc(N2CCN(C(=O)CCCCCCCCCCNC(=O)[C@H](CCCCN)n3cc(C)nn3)CC2)nc(N2CCN(C(=O)CCCCCCCCCCNC(=O)[C@H](CCCN=C(N)N)n3cc(C[C@@H](C)CC)nn3)CC2)n1	75	nt	nt
CC(NC(=O)c1ccccc1Cl)C(=O)O (configuration not stated)	-532*	-1	3
CC(=O)OCCCNc1cc(SCc2ccco2)c2nonc2c1[N+](=O)[O-]	74	nt	nt
Nc1cccc2cnccc12	67	nt	nt
CCCCc1ccc(NC(=O)c2ccc(NS(C)(=O)=O)cc2)cc1	-102*	3	13
COc1ccc2c(c1)Cc1sc(NC(C)=O)nc1-2	73	nt	nt
C=CC[C@@H](Cc1ccc(F)cc1)C(=O)OC[C@@H]1CCCN1C(=O)[C@@H](CC=C)CC(=O)N[C@@H](CO)Cc1ccccc1	40	nt	nt
CCOc1ccccc1N(CC(=O)Nc1ccc(S(=O)(=O)N2CCOCC2)cc1)S(=O)(=O)c1ccc(Cl)cc1	-68*	-1	10
O=C1Nc2cc(Cl)c(Cl)cc2N(O)N1c1cccc(Cl)c1	44	nt	nt
COc1ccc(C(c2c(C)[nH]n(-c3ccccc3)c2=O)c2c(C)[nH]n(-c3ccccc3)c2=O)cc1OC	97	nt	nt
N#Cc1cccc(S(=O)(=O)N2CCN(c3ccnc4cc(Cl)ccc34)CC2)c1	-135*	3	9
COc1ccc2ccccc2c1C1CC(=O)N2CN(Cc3ccco3)CSC2=C1C#N (configuration not stated)	52	nt	nt
O=C(Cn1c(-c2ccccn2)nc2ccccc21)N/N=C/c1ccccn1	-44*	0	10
COc1ccc(Br)cc1CNc1ccc(O)cc1	95	nt	nt
CCOc1cc(C)c(S(=O)(=O)Nc2ccc(Cl)cn2)cc1C	-40*	5	14
O=C(CSc1nnc(-c2ccncc2)n1CCc1ccccc1)N1CCCC1	-263*	5	15
CCOc1cccc2sc(N(CCCN(C)C)C(=O)c3ccc(S(=O)(=O)N(CC)Cc4ccccc4)cc3)nc12	67	nt	nt
CC(C)NC[C@@H](O)c1ccc(O)c(O)c1	43	nt	nt
COc1ccc(CC(=O)Nc2ccc(-c3nc4cc(C)ccc4o3)c(O)c2)cc1OC	42	nt	nt
CC(C)=CCC/C(C)=C/CNC(=O)C[C@H]1C[C@H](C(=O)N2CCOCC2)[C@@]2(C)c3[nH]c4ccc(Cl)cc4c3CCN2C1=O	42	nt	nt
SMILES	Apaf-1 act	Rh110 act interf	Apaf-1 act conf
COC(=O)CCC(=O)OC1(C)C(=O)C2=CN(C3CCCC3)C(c3ccc(OC)cc3)=CC2=C(Br)C1=O (configuration not stated)	64	nt	nt
Cc1cc2nc3ccc(N(C)C)cc3nc2cc1N	90	nt	nt
c1coc(-c2nnc(-c3ccco3)nn2)c1	84	nt	nt
CC1(C(=O)Nc2cccc3ccccc23)CC1(Br)Br (configuration not stated)	56	nt	nt
O=C1C(=Cc2ccco2)C(=O)c2ccccc21	44	nt	nt
CCCCC[n+]1ccn(C2=C([O-])c3ccccc3C(=O)/C2=N\S(=O)(=O)c2ccc(Br)cc2)c1	61	nt	nt
Cc1[nH]n(-c2ccccc2)c(=O)c1C(C[N+](=O)[O-])c1ccc(Br)cc1 (configuration not stated)	87	nt	nt
COC(=O)CCC(=O)OC1(C)C(=O)C=C2C=C(C3CC3)N(CC3CC3)C=C2C1=O (configuration not stated)	57	nt	nt
CC1=NN(c2ccc(C)cc2)C(=O)/C1=C\c1ccc(Br)s1	89	nt	nt
CCC(=Nc1ccc(N)cc1)C1=C(O)C(C(=O)OC)C(C)(C)CC1=O (configuration not stated)	61	nt	nt
O=C1Nc2ccc(S(=O)(=O)NCc3ccco3)c3cccc1c23	49	nt	nt
Cc1cccc(C)c1N1CCN(c2n[nH]c(N)n2)CC1	-60*	3	19
Oc1cccc2c(NC(=S)Nc3ccc(SC(F)F)cc3)cccc12	53	nt	nt
Cc1ccc(S(=O)(=O)NCCN2CCOCC2)c(C)c1C	-48*	3	9
